High-throughput results: PubChem, Johns Hopkins Ion Channel Center
TRPC6 act = mouse TRPC6 channel activation; Q61143; HEK293-TRPC6 membrane potential dye fluorescence; active compounds read high; B-score at 10 µM; 310,000 tested, 0.13% active; AID 2550;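 active means B-score of the integrated fluorescence ratio above library mean plus 3 SD, and starting fluorescence ratio within library mean plus 5 SD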;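 further: higher score means more depolarization so channel activation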
TRPC4 inh = inhibitors of mouse TRPC4 channel | Q9QUQ5 | HEK293 TRPC4beta/mu-opioid, DAMGO-evoked Fluo4 calcium flux; active compounds read low | B-score at 10 µM | 300,000 tested, 0.39% active | AID 2247;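 active means B-score over 3 SD under the library average, no early fluorescence shift, positive overall ratio signal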
Target sequence (Q9QUQ5 whole entry, looked up): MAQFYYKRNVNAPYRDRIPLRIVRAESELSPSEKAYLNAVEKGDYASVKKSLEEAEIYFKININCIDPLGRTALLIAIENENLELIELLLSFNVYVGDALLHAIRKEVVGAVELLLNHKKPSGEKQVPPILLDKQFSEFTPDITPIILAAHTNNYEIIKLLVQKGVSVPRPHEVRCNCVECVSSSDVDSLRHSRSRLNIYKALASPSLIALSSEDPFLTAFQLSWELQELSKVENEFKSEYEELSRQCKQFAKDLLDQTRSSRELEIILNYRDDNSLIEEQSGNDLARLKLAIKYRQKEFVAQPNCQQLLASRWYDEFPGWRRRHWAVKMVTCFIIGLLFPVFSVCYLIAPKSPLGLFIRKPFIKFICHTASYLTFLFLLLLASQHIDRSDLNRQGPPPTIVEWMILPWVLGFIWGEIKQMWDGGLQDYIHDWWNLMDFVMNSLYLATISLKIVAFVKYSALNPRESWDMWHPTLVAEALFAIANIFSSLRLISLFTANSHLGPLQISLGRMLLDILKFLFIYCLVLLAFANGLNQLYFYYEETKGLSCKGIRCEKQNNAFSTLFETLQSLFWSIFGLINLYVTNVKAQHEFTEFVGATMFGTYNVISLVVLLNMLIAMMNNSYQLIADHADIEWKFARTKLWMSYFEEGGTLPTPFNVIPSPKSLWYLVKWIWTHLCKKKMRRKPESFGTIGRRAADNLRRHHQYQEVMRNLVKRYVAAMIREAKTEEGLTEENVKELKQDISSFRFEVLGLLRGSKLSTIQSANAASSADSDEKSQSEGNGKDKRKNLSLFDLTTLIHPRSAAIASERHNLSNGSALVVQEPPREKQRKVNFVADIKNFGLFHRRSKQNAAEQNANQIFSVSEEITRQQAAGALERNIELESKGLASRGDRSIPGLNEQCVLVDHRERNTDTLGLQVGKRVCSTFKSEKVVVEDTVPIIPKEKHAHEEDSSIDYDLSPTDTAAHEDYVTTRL
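Assay system: HEK293 cells with stable TRPC4beta plus mu-opioid receptor expression. Dosing: single dose. Measured by: Fluo4 Ca2+ flux fluorescence. Also added: DAMGO in two steps, submaximal then maximal. Read-out: B score from integrated Fluo4 fluorescence ratio.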
TRPC6 inhibitor = inhibitors of mouse TRPC6 channel. Q61143. HEK293-TRPC6, membrane potential dye, ACh-evoked depolarization; active compounds read low. B-score at 10 µM. 310,000 tested, 1.1% active;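 active means B-score under library mean minus 3 SD, initial fluorescence not abnormally high, positive integrated signal ratio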;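 further: B-score derived from integrated fluorescence ratio over the kinetic read; more negative B-score means stronger inhibition of depolarization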
TRPC4 potent = allosterically enhances the mouse TRPC4 cation channel | 310,000 tested, 0.42% active | Q9QUQ5 | HEK293 TRPC4beta/mu-opioid, DAMGO EC20, Fluo-4 Ca2+ flux; active compounds read high | B-score at 10 µM;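 active means B-score of calcium response area above 5 SD of library B-scores, with initial fluorescence ratio within 5 SD of library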;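 further: B-score of integrated fluorescence ratio over time as area under calcium response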
TRPC4 agonist = TRPC4 (mouse) channel activation. 310,000 tested, 0.49% active. HEK293 TRPC4beta/mu-opioid, Fluo4 calcium fluorescence; active compounds read high. Q9QUQ5. B-score at 10 µM. AID 2237;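 active means B-score above 5 SD of library B-scores, and initial fluorescence ratio not above library mean plus 5 SD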;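 further: positive B-score marks a calcium rise read as TRPC4 activation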
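Material: TRPC4beta and mu-opioid receptor HEK293 stable cells | Incubation: 45 min room-temperature Fluo4 loading, 110 s read | Detection: Kinetic Fluo4 calcium fluorescence | Measure: Integrated baseline-normalised fluorescence ratio, converted to per-well B score | Benchmarks: Low control buffer alone, high control maximal DAMGO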
TRPC4 sel inh 2 = mouse TRPC4 off-target activity of TRPC6 inhibitors, second screen; shares compounds with TRPC6 inhibitor; HEK293 TRPC4/MOR, membrane potential dye fluorescence; channel activated by saturating DAMGO dose; inhibition, % at 10 µM; 920 tested, 42% active; AID 2776;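 active means compounds whose fluorescence signal differed from control wells by over 3 SD, either direction, in both duplicate plates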
TRPC4 spec = selectivity of TRPC6 inhibitors: effect on mouse TRPC4 | shares compounds with TRPC6 inhibitor | HEK293 TRPC4/mu-opioid, membrane potential fluorescence | activity change, negative = inhibition, % at 10 µM | 920 tested, 61% active | AID 2777;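 active means rise or fall in signal beyond 3 SD of buffer-only wells in both replicate plates, either sign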;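 further: integrated kinetic ratio of fluorescence range over baseline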
HEK293 MPD ctr 2-1 = parental HEK293 nonspecific activity of TRPC6 inhibitors, second screen. AID 2779. signal change vs control, % at 10 µM. shares compounds with TRPC6 inhibitor. parental HEK293 membrane potential dye fluorescence; maximal acetylcholine challenge after compound addition. 920 tested, 31% active;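 active means membrane potential signal moving either way by over 3 SD of the maximum-effect control, in both duplicate plates, meaning non-specific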
HEK293 MPD ctr-1 = checks TRPC6 inhibitor effects in parental HEK293 cells. AID 2780. parental HEK293 membrane potential dye fluorescence. membrane potential signal change, % at 10 µM. 920 tested, 60% active. shares compounds with TRPC6 inhibitor;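 active means membrane potential signal shifting up or down by more than 3 SD of buffer-only wells, on both duplicate plates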
HEK293 MPD ctr-2 = parental HEK293 nonspecific activity of TRPC6 modulators; shares compounds with TRPC6 inhibitor; membrane potential dye fluorescence; membrane potential signal change, % at 10 µM; 2,400 tested, 51% active; AID 488924;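 active means membrane potential signal moves up or down beyond 5 SD from buffer-only wells, on both duplicate plates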
HEK293 MPD ctr 2-2 = second counter-screen for TRPC6 modulators: effect in parental HEK293 cells | membrane potential dye fluorescence; after compound, maximal acetylcholine stimulation | shares compounds with TRPC6 inhibitor | inhibition, % at 10 µM | AID 488926 | 2,400 tested, 14% active;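 active means membrane potential signal drops by more than 5 SD from the mean control signal, in both duplicate plates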;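 further: plate controls were acetylcholine ECmax control wells for no effect and buffer only wells for full effect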
TRPC4 ctr mod = mouse TRPC4 off-target activity of TRPC6 modulators | shares compounds with TRPC6 inhibitor | HEK293 TRPC4/mu-opioid, membrane potential fluorescence | percent change from control (negative = decrease, positive = increase), % at 10 µM | 2,400 tested, 69% active;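 active means membrane potential signal moved up or down beyond 5 SD of buffer control wells, in both duplicate plates, actives on both sides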;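 further: plate controls were assay buffer wells for no effect and DAMGO maximal-effect wells for full effect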
TRPC4 ctr inh 2 = second selectivity test of TRPC6 modulators against mouse TRPC4. shares compounds with TRPC6 inhibitor. 2,400 tested, 55% active. HEK293 TRPC4/mu-opioid, membrane potential dye fluorescence; stimulated with maximal-effect DAMGO. AID 488928. inhibition, % at 10 µM;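 active means drop in membrane potential signal beyond 5 SD of the control wells in both duplicate plates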;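 further: TRPC4 counter screen for TRPC6 hits run under conditions tuned for TRPC6 not TRPC4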
TRPC6 block conf = confirmation of mouse TRPC6 inhibitors | shares compounds with TRPC6 inhibitor | 3,300 tested, 43% active | AID 488960 | inhibition, % at 10 µM | HEK293-TRPC6, membrane potential dye, ACh-evoked depolarization;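 active means fluorescence ratio falls more than 5 SD below the full-stimulation control mean, in both duplicate runs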;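 further: integrated fluorescence ratio of peak minus minimum over baseline after agonist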
TRPC6 act conf = confirmation of mouse TRPC6 activators; shares compounds with TRPC6 inhibitor; HEK293-TRPC6 membrane potential dye fluorescence, FDSS; activation, % at 10 µM; 2,800 tested, 11% active; AID 488961;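 active means ratio signal rise beyond 5 SD above unstimulated control wells' mean, seen in both duplicate runs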;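 further: plate controls were buffer EC0 wells for no effect and acetylcholine ECmax response for full effect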
* = called active by the depositor; i = inactive; nt = no result shown. Only some compounds are listed: those with a hit (about 2.3% of all), similar ones and a draw of the others.

SMILES | TRPC6 act | TRPC4 inh | TRPC6 inhibitor | TRPC4 potent | TRPC4 agonist | HEK293 MPD ctr-2 | HEK293 MPD ctr 2-2 | TRPC4 ctr mod | TRPC4 ctr inh 2 | TRPC6 block conf | TRPC6 act conf | others
Cc1ccc(C)c(NC(=S)NCCN(C2CCCCC2)C2CCCC2)c1 | i | i | -5.23* | i | i | 172.5%* | i | 32.5%* | 48.0%* | i | nt
N=c1c(C(=O)NCC2CCCO2)cc2c(=O)n3ccccc3nc2n1Cc1ccc(F)cc1 (stereo not given) | i | i | -6.02* | i | i | i | i | -9.5%* | 48.5%* | 48.0%* | i
O=C(Nc1ccccc1C(=O)O)c1ccc(NC(=O)c2ccc(Br)o2)cc1 | 16.6* | i | i | i | i | 190.0%* | i | 27.0%* | i | i | 93.5%*
Cn1c(CNc2nc3ccccc3n2CCN2CCCCC2)nc2ccccc21 | i | i | -6.55* | i | i | i | i | i | 72.5%* | 44.0%* | i
O=C(NC(=S)NC1C2CC3CC(C2)CC1C3)C12CC3CC(CC(C3)C1)C2 (stereo not given) | i | i | -8.01* | i | i | nt | nt | nt | nt | i | i | TRPC4 sel inh 2=i;TRPC4 spec=i;HEK293 MPD ctr 2-1=i;HEK293 MPD ctr-1=i
N=c1c2c3c(sc2ncn1CCN1CCOCC1)CCCCC3 | i | i | i | i | i | nt | nt | nt | nt | nt | nt
COc1ccc(CCNC(=O)CSc2ccc3nnc(CCNC(=O)c4ccccc4)n3n2)cc1OC | i | i | i | i | i | nt | nt | nt | nt | nt | nt
N#CNc1nc(O)cc(=O)[nH]1 | i | i | i | i | i | nt | nt | nt | nt | nt | nt
Cc1nc2c(cc1C#N)C(=O)c1ccccc1-2 | i | i | -5.04* | i | i | -114.5%* | i | -22.5%* | i | i | i
COc1ccc(OC)c(/C=N/NC(=O)Cn2ccnc2C)c1 | 13.8* | i | -10.3* | i | i | i | i | i | i | 80.5%* | 186.5%*
N=C1c2ccccc2CN1c1ccc(N2CCOCC2)c(S(=O)(=O)Nc2ccc(Cl)cc2)c1 | i | i | -7.44* | i | i | nt | nt | nt | nt | i | i | TRPC4 sel inh 2=35.5%*;TRPC4 spec=-12.6%*;HEK293 MPD ctr 2-1=i;HEK293 MPD ctr-1=i
Cc1cc(C)c(C)c(OCCCn2ccnc2)c1 | i | i | i | i | i | nt | nt | nt | nt | nt | nt
Cc1nnc2c(SC(C)C)nc3ccccc3n12 | i | i | i | i | i | nt | nt | nt | nt | nt | nt
COC(=O)c1ccc(CN2CCC(Oc3ccc(C(=O)N4CCCCC4)cc3)CC2)cc1 | i | i | -5.72* | i | i | 139.5%* | i | 15.0%* | i | 45.5%* | nt
COC(=O)c1sccc1NC(=O)CSc1ccccc1N | i | i | i | i | i | nt | nt | nt | nt | nt | nt
Nc1ccc(SCC(=O)Nc2cccc([N+](=O)[O-])c2)cc1 | i | i | i | i | i | nt | nt | nt | nt | nt | nt
CCOC(=O)CC(NS(=O)(=O)Cc1ccccc1)c1ccc(C)cc1 (stereo not given) | i | i | i | i | i | nt | nt | nt | nt | nt | nt
CNC(=O)Cn1c(C)cc(=O)c2cccc(OC)c21 | i | i | -6.92* | i | i | -471.0%* | i | -70.5%* | 41.0%* | 40.0%* | i
CCc1ccc(NC(=O)c2cnc(SC)nc2C)cc1 | i | i | i | i | i | nt | nt | nt | nt | nt | nt
COc1ccc(CN2CCC(Oc3ccc(C(=O)N4CCCC4)cc3)CC2)c(F)c1 | i | i | i | i | i | nt | nt | nt | nt | nt | nt
CCOC(=O)N1CCN(Cc2nc(-c3ccc(Cl)cc3)no2)CC1 | i | i | -8.88* | i | i | nt | nt | nt | nt | i | nt | TRPC4 sel inh 2=i;TRPC4 spec=i;HEK293 MPD ctr 2-1=i;HEK293 MPD ctr-1=i
COC(c1ccccc1)c1nnc(CCC(=O)N(C)Cc2cccc(-n3cccn3)c2)o1 (stereo not given) | 15.6* | i | i | i | i | i | i | 8.5%* | i | i | i
CCOc1ccc(CCNC(=O)c2cccc(S(=O)(=O)N3CCN(C(C)=O)CC3)c2)cc1OCC | i | i | i | i | i | nt | nt | nt | nt | nt | nt
O=C(CCCc1ccccc1)NCCS(=O)(=O)N1CCN(c2ccc(F)cc2)CC1 | i | i | i | i | i | nt | nt | nt | nt | nt | nt
Cc1ccc2nc(N(CCCN(C)C)C(=O)c3ccco3)sc2c1 | i | i | -7.1* | i | i | nt | nt | nt | nt | 78.4%* | i | TRPC4 sel inh 2=34.0%*;TRPC4 spec=-19.8%*;HEK293 MPD ctr 2-1=i;HEK293 MPD ctr-1=-146.0%*
Cc1ccc(CNC(=O)CCSCc2ccccc2C)cc1 | i | i | i | i | i | nt | nt | nt | nt | nt | nt
CN1CCc2c(C#N)c(N3CCOCC3)nc(NCC3CCCO3)c2C1 (stereo not given) | i | i | i | i | i | nt | nt | nt | nt | nt | nt
CN1CCN(c2nc(-c3cccs3)nc3ccccc23)CC1 | i | i | -8.25* | i | i | nt | nt | nt | nt | 68.7%* | i | TRPC4 sel inh 2=32.5%*;TRPC4 spec=-28.1%*;HEK293 MPD ctr 2-1=i;HEK293 MPD ctr-1=-344.5%*
O=C(C1=COCCO1)N1CCN(C(c2ccccc2)c2ccccc2)CC1 | i | i | -7.03* | i | i | nt | nt | nt | nt | i | nt | TRPC4 sel inh 2=i;TRPC4 spec=1.6%*;HEK293 MPD ctr 2-1=i;HEK293 MPD ctr-1=1.7%*
Cc1cc(N2CCOCC2)nc2ccc(NC(=S)NCCC(C)C)cc12 | i | i | i | i | i | nt | nt | nt | nt | nt | nt
